Tn7 DDE FP – inhibitors of Tn7 peptide binding to fibrin DD(E), primary screen, biochemical, fluorescence polarization, human fibrin, Tn7 probe | Fibrinogen beta chain (Homo sapiens), P02675 | FP displacement of FITC-Tn7 peptide from fibrin DD(E); 0% = median of compound wells per plate | inhibition, % at 8.3 µM | actives 0.13% (n = 370,000);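 active = inhibition above the mean of compounds falling within the control limits plus 3 SD of them, cut at about 14% in these data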
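Test system – human fibrin DD(E) · Times – 10 min preincubation, 3 h with tracer, room temperature · Detection – fluorescence polarization of the labelled Tn7 tracer · Measure – percent inhibition normalized to high-control wells · Benchmarks – high control wells with 10 µM unlabelled Aha-Tn7 peptide (full inhibition) · Repeats – singlicate testing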
PKA-R1A act – activators of PKA-R1A holoenzyme, primary screen, biochemical, fluorescence polarization, Cy5-IP20, bovine R1A, mouse PKAc; PKA-R1A dissociation; scaled: DMSO 0%, 113 µM cGMP 100%; activation, % at 11.4 µM; actives 0.083% (n = 340,000); AID 504707, 2011;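 active = percent activation above the mean of all tested compounds plus 3 SD, cut at about 19% in these data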;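 note: higher means more PKAc released from R1A so a rise in polarization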
Tn6 DDE FP – inhibitors of Tn6 peptide binding to fibrin DD(E), primary screen, biochemical, fluorescence polarization, human fibrin, Tn6 probe; actives 0.21% (n = 370,000); inhibition, % at 8.3 µM; AID 720509, 2013; Fibrinogen beta chain (Homo sapiens), P02675; Fibrin DD(E) TRITC-Tn6 fluorescence polarization displacement;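 active = inhibition above a per-campaign cutoff: mean of compounds within control limits plus 3 SD, cut at about 15% in these data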
PKA-R2B activ – activators of PKA-R2B holoenzyme, primary screen, biochemical, fluorescence polarization, Cy5-IP20, human | cAMP-dependent protein kinase catalytic subunit beta (Homo sapiens) + cAMP-dependent … | PKA-R2B holoenzyme dissociation; R2B truncated from residue 108, S112A mutant; 0% DMSO only, 100% 113 µM cGMP | activation, % at 11.4 µM | actives 0.079% (n = 340,000) | AID 504700, 2011;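 active = activation above a cutoff set at the mean over all compounds plus 3 SD, cut at about 18% in these data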;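 note: higher means more holoenzyme dissociation and a rise in polarization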
Neddylation inh – inhibitors of cullin neddylation, primary screen, biochemical, TR-FRET, uHTS, NAE and Ubc12; NEDD8-conjugating enzyme Ubc12 (Homo sapiens) + NEDD8-activating enzyme E1 regulatory …; inhibition, % at 25 µM; actives 0.58% (n = 360,000); in the data active = inhibition above about 36%
R1A FP artifact – FP signal interference without PKA proteins, confirmation, artefact control for PKA-R1A activator project, biochemical, fluorescence polarization, triplicate; shares compounds with PKA-R1A act; Cy5-IP20 peptide alone, fluorescence polarization artifact counterscreen; actives 7% (n = 280); activation, % at 11.4 µM; AID 504799, 2011;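 active = mean activation over triplicate runs exceeds the adjusted cutoff derived for the parent primary screen, cut at about 19% in these data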;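 note: no PKA protein present so any polarization rise reflects compound interference; higher means stronger polarization artifact and likely false positive in parent screen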
PKA-R1A confirm – activators of PKA-R1A holoenzyme, confirmation, biochemical, fluorescence polarization, Cy5-IP20, triplicate. PKA-R1A holoenzyme dissociation. activation, % at 11.4 µM. AID 504800, 2011. shares compounds with PKA-R1A act. actives 9% (n = 280);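 active = mean activation over replicate wells exceeds the adjusted hit threshold taken from the earlier primary screen, cut at about 20% in these data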
Target sequence (P00514 whole entry, looked up): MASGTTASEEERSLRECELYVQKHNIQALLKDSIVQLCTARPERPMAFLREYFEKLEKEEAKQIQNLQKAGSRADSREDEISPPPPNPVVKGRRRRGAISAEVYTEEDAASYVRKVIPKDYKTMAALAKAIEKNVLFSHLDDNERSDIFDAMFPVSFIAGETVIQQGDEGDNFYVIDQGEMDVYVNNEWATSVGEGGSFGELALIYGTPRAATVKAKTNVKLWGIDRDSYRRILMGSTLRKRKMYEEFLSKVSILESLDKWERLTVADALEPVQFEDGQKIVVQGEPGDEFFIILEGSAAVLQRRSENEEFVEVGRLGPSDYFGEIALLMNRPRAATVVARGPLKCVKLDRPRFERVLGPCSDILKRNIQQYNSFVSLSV
Of the large screens only hits and unclear results are named; the others gave an inactive call (follow-up assays come after a bar, where shown). Rows were chosen to be rich in hits. Some 1% of all compounds tested hit in one or more screens of this group.

Cc1ccc(S(=O)(=O)N2CC3(COC(C)(C)OC3)C[C@H]2CON2C(C)(C)CCCC2(C)C)cc1	none (no result: PKA-R1A act, PKA-R2B activ, Neddylation inh)
CC(=O)C1(C(=O)Nc2cc(C)cc(C)c2)CC(c2ccccn2)=NO1 (stereo unspecified)	none (no result: PKA-R1A act, PKA-R2B activ, Neddylation inh)
CCOC(=O)N1CCC(NC(=O)CCC(=O)N2CCOc3ccc(Cl)cc32)CC1	PKA-R1A act 21 | R1A FP artifact inactive | PKA-R1A confirm inactive
O=C(C1=C(O)C(=O)N(Cc2ccco2)C1c1cccc(O)c1)c1ccco1 (stereo unspecified)	PKA-R1A act 20 | R1A FP artifact inactive | PKA-R1A confirm inactive
CCOC(=O)COc1ccc2c(c1)C(=O)CC(C)(C)O2	PKA-R1A act 19 (not shown: Neddylation inh) | R1A FP artifact inactive | PKA-R1A confirm inactive
O=C(NCc1ccccc1Cl)c1ccc(S(=O)(=O)Nc2cccc(C(F)(F)F)c2)cc1	PKA-R1A act 22 | R1A FP artifact 26 | PKA-R1A confirm 22
Fc1ccccc1N1CCN(C2CCN(Cc3c[nH]c4ccccc34)CC2)CC1	PKA-R1A act 19 | R1A FP artifact inactive | PKA-R1A confirm inactive
COC(=O)[C@]12C[C@H](CC(=O)NCc3cccc4ccccc34)C(=O)N(CCC3=CCCCC3)C1=C[C@H](C1CCCC1)O[C@@H]2C	none (no result: PKA-R1A act, PKA-R2B activ, Neddylation inh)
Cc1ccc2cc3c(N)c(C(=O)N4CCOCC4)sc3nc2c1	PKA-R1A act 19 | R1A FP artifact inactive | PKA-R1A confirm inactive
O=C(COC(=O)C1COc2ccccc2O1)NC(=O)NC1CCCC1 (stereo unspecified)	PKA-R1A act 20 | R1A FP artifact inactive | PKA-R1A confirm inactive
O=C(NCCc1ccccc1Cl)[C@@H]1CCCN1C(=O)[C@@H](NC(=O)N1CCOCC1)c1ccccc1	none (no result: PKA-R1A act, PKA-R2B activ, Neddylation inh)
CC(=O)Nc1cccc(-c2nc3ccccc3[nH]2)c1	none
COc1ccccc1NC(=O)N(C)C[C@H]1Oc2ncc(C#CCN(C)C)cc2C(=O)N([C@H](C)CO)C[C@H]1C	PKA-R1A act 21 (no result: Tn7 DDE FP, Tn6 DDE FP) | R1A FP artifact inactive | PKA-R1A confirm inactive
COC(=O)c1ccc2nc(-c3cccc(Br)c3)c(Cc3cccc(Cl)c3)n2c1	none (no result: PKA-R1A act, PKA-R2B activ, Neddylation inh)
O=C(Cn1cnc2ccccc2c1=O)Nc1ccc(S(=O)(=O)N2CCOCC2)cc1	PKA-R1A act 19 | R1A FP artifact inactive | PKA-R1A confirm inactive
CC(=O)Nc1ccc(N/C=C2/CCCC2=O)cc1	none
O=C(CNc1ccccc1)N/N=C/c1ccc([N+](=O)[O-])cc1	PKA-R1A act 22 | R1A FP artifact inactive | PKA-R1A confirm inactive
O=C(CNSc1ccc([N+](=O)[O-])cc1[N+](=O)[O-])OCc1ccccc1	none (no result: PKA-R1A act, PKA-R2B activ, Neddylation inh)
CS(=O)(=O)Nc1ccccc1C(=O)NCCSCc1ccccc1	none (not shown: Neddylation inh)
CC(C)[C@H](NC(N)=O)C(=O)Nc1cccc(S(=O)(=O)N2CCOCC2)c1	PKA-R1A act 20 | R1A FP artifact inactive | PKA-R1A confirm inactive
COC(=O)[C@@]12CCCCC3=C1N(CCC3)C(=O)[C@H]2CC(=O)NCc1ccc(OC)c(OC)c1	none (no result: PKA-R1A act, PKA-R2B activ, Neddylation inh)
CC(NC(=O)Cc1ccccc1)c1ccccc1 (stereo unspecified)	PKA-R1A act 19 | R1A FP artifact inactive | PKA-R1A confirm inactive
O=C(NCc1ccco1)c1cnc2sccn2c1=O	none
CCN(CC)C(=O)CSc1nnc(-c2ccc(C(C)(C)C)cc2)n1Cc1ccco1	none (no result: PKA-R1A act, PKA-R2B activ, Neddylation inh)
COC(=O)[C@]12C[C@H](CC(=O)NCc3cccc(C(F)(F)F)c3)C(=O)N(Cc3ccco3)C1=C[C@H](COCc1ccccc1)O[C@@H]2C	none (no result: PKA-R1A act, PKA-R2B activ, Neddylation inh)

From PubChem
